From ChEMBL document CHEMBL1152781, “Design, synthesis, and structure-activity analysis of isoform-selective retinoic acid receptor beta ligands” (J Med Chem, 2009)
Converted amounts (≈) assume the structure as drawn. Each block holds one compound with its values, some of them ahead of it. The source made the active and inactive calls. The calls are words filed in the database; no cut-off is given here.

What was measured:
[1] = target: T1, Retinoic acid receptor beta (Homo sapiens, UniProt P10826); assay: Agonist activity at RARbeta2 expressed in mouse NIH3T3 cells by R-SAT assay; format: functional, cell-based; settings: for pEC50: nih3t3
T1 sequence (P10826 whole entry): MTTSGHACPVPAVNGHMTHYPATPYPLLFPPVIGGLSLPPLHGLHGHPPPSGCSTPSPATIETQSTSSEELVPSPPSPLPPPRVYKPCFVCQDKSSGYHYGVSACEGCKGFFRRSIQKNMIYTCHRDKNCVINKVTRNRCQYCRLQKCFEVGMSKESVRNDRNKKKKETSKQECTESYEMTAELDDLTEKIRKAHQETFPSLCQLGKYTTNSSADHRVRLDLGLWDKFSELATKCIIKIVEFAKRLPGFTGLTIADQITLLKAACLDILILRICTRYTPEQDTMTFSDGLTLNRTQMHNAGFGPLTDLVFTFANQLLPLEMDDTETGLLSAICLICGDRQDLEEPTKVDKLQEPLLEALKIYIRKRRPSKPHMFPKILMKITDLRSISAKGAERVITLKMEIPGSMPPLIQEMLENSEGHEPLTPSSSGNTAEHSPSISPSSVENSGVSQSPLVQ

[2] = target: T2, Retinoic acid receptor beta (Homo sapiens) (UniProt P10826); assay: Agonist activity at RARbeta2 expressed in mouse NIH3T3 cells by R-SAT assay relative to Am-580; format: functional, cell-based
T2 sequence (whole entry): T1 sequence (P10826 whole entry)
In short: (§1)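 High-throughput cell-proliferation functional assay (R-SAT). Efficacy is expressed relative to reference agonist AM-580, which is set to 100%. pEC50 and efficacy are means of at least three experiments ± SD. […] Where marked, efficacy is the maximum at concentrations <10 µM.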

[3] = target: T2, Retinoic acid receptor beta (Homo sapiens); assay: Activity at RARbeta1 expressed in mouse NIH3T3 cells by R-SAT assay relative to Am-580; format: cell-based; in short: as §1
[4] = target: T3, Retinoic acid receptor gamma (Homo sapiens) (UniProt P13631); assay: Activity at RARgamma expressed in mouse NIH3T3 cells at <10 uM by R-SAT assay relative to Am-580; format: cell-based; in short: as §1
T3 sequence (whole entry): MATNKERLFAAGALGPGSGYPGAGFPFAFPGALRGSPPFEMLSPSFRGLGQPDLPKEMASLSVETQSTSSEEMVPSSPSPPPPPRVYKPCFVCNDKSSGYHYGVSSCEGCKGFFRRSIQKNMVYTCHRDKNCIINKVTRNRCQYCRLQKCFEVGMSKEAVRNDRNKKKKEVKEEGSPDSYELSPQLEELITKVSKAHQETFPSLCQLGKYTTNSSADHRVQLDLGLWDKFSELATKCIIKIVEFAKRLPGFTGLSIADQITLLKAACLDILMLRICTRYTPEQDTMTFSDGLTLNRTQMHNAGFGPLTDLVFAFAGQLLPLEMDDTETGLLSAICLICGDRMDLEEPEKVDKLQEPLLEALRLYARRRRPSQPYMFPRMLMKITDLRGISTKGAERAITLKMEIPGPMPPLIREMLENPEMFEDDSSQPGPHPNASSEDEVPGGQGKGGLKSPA

[5] = target: T4, Retinoic acid receptor alpha (Homo sapiens, UniProt P10276); assay: Activity at RARalpha expressed in mouse NIH3T3 cells by R-SAT assay; format: cell-based; settings: for pEC50: nih3t3
T4 sequence (P10276 whole entry): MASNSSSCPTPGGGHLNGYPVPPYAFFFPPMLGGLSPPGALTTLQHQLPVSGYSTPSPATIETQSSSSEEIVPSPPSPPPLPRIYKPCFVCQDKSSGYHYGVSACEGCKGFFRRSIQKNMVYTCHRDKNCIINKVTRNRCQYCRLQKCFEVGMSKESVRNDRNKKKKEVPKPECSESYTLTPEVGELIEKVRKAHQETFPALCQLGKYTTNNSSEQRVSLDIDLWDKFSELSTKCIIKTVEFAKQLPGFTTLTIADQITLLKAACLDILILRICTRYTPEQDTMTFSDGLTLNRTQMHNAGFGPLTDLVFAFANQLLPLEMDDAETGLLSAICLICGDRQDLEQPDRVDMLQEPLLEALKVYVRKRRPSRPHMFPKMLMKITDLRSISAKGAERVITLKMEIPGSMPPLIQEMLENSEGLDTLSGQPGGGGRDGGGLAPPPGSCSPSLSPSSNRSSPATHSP

[6] = target: T2, Retinoic acid receptor beta (Homo sapiens); assay: Activity at RARbeta1 expressed in mouse NIH3T3 cells at <10 uM by R-SAT assay relative to Am-580; format: cell-based; in short: as §1
[7] = target: T5, Retinoic acid receptor gamma (Homo sapiens, UniProt P13631); assay: Activity at RARgamma expressed in mouse NIH3T3 cells by R-SAT assay; format: cell-based; settings: for pEC50: nih3t3
T5 sequence (P13631 whole entry): T3 sequence (whole entry)

[8] = target: T3, Retinoic acid receptor gamma (Homo sapiens); assay: Activity at RARgamma expressed in mouse NIH3T3 cells by R-SAT assay relative to Am-580; format: cell-based; in short: as §1
[9] = Metabolic stability in human liver microsomes assessed as intrinsic clearance; format: ADME, Microsome
In short: (§2)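 Liver microsomes, rat or human, as stated per line. Read-out is intrinsic clearance in µL/(min·mg) protein. Hepatic extraction was calculated without correcting for the unbound fraction of drug in plasma.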

[10] = Distribution coefficient, log D of the compound; format: physicochemical; settings: octanol/water
In short: (§3)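 Lipophilicity descriptors, cLogD at pH 7.4 and cLogP, are mostly calculated. Values in parentheses are experimentally determined.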

[11] = target: T1, Retinoic acid receptor beta; assay: Activity at RARbeta1 expressed in mouse NIH3T3 cells by R-SAT assay; format: cell-based
NIH3T3 [12] = assay: Selectivity for RARbeta2 expressed in mouse NIH3T3 cells over RARgamma expressed in mouse NIH3T3 cells; format: cell-based
[13] = Lipophilicity, Log P of the compound; format: physicochemical; settings: octanol/water; in short: as §3
[14] = Metabolic stability in rat liver microsomes assessed as intrinsic clearance; format: ADME, Microsome; in short: as §2
MCF7 [15] = assay: Inhibition of human MCF7 cell proliferation assessed as inhibition of DNA synthesis by [3H]thymidine incorporation assay; format: functional, cell-based
[16] = Aqueous solubility in phosphate buffer at pH 7.4; format: physicochemical
[17] = target: T2, Retinoic acid receptor beta (Homo sapiens); assay: Activation of RARbeta2 expressed in HEK293 cells after 48 hrs by RARE-luciferase reporter gene assay; format: cell-based
NTERA2 = assay: Induction of neurite outgrowth in human NTERA2 cells; format: functional, cell-based
MCF7 [18] = assay: Inhibition of human MCF7 cell proliferation; format: functional, cell-based
NIH3T3 [19] = assay: Selectivity for RARbeta2 expressed in mouse NIH3T3 cells over RARbeta1 expressed in mouse NIH3T3 cells; format: cell-based
NIH3T3 [20] = assay: Selectivity for RARbeta2 expressed in mouse NIH3T3 cells over RARalpha expressed in mouse NIH3T3 cells; format: cell-based
[21] = target: T6, Retinoic acid receptor alpha (Homo sapiens) (UniProt P10276); assay: Activity at RARalpha expressed in mouse NIH3T3 cells at <10 uM by R-SAT assay relative to Am-580; format: cell-based; in short: as §1
T6 sequence (whole entry): T4 sequence (P10276 whole entry)

[22] = Clearance in rat; format: ADME, organism-based; settings: in vivo

Compound: CCCCCCNC(=O)COc1ccc(-c2ccc(C(=O)O)cc2)cc1
pEC50 [1]: > 5
Activity [2]: inactive

Compound: CCCCCCCCc1ccc(-c2ccc(C(=O)O)s2)cc1
pEC50 [1]: > 5
Activity [2]: inactive

Compound: CCCCOCCOc1cc(C)c(-c2ccc(C(=O)O)cc2)cc1C
EC50 [1]: 251 nM
Efficacy [2]: 41%

Compound: CCCCCCCOc1ccc(-c2ccc(C(=O)O)cc2)cc1
EC50 [1]: 63.1 nM
pEC50 [7]: > 5
Activity [3]: inactive
pEC50 [5]: > 5
Efficacy [2]: 62%
Activity [8]: inactive

Compound: CCCCCCCc1ccc(-c2ccc(C(=O)O)cc2C)cc1
pEC50 [1]: > 5
Activity [2]: inactive

Compound: CCCCCCCOc1nc(-c2ccc(C(=O)O)cc2)sc1C
pEC50 [1]: > 5
Activity [2]: inactive

Compound: CCOCCOc1nc(-c2ccc(C(=O)O)cc2)sc1C
EC50 [1]: 63.1 nM
Efficacy [2]: 78%

Compound: CCCCCCNC(=O)COc1nc(-c2ccc(C(=O)O)cc2)sc1C
EC50 [1]: 39.8 nM
EC50 [7]: 631 nM
Efficacy [21]: 35%
Efficacy [2]: 85%
Efficacy [6]: 42%
Efficacy [8]: 63%

Compound: CC1(C)CCC(C)(C)c2cc(C(=O)Nc3ccc(C(=O)O)cc3)ccc21
Efficacy [8]: 99%

Compound: CCCCCCCc1ccc(-c2ccc(C(=O)O)cc2)cc1
Efficacy [3]: 230%

Compound: CCCOCCOc1nc(-c2ccc(C(=O)O)cc2)sc1C
EC50 [1]: 126 nM
Efficacy [2]: 100%

Compound: CCCCCCCc1cnc(-c2ccc(C(=O)O)cc2)nc1
EC50 [1]: 1000 nM
Efficacy [2]: 93%

Compound: CCCCOCCOc1nc(-c2ccc(C(=O)O)c(F)c2)sc1C
microsomal CLint [9]: 36 µL/min/mg
EC50 [7]: 501 nM
EC50 [11]: 398 nM
clearance [22]: 41 mL/min/kg
microsomal CLint [14]: 10 µL/min/mg
Efficacy [3]: 52%
EC50 [5]: 631 nM
Efficacy [2]: 106%
Efficacy [8]: 48%

Compound: CCCCOCCOc1ccc(-c2ccc(C(=O)O)c(F)c2)cc1
EC50 [1]: 20 nM
microsomal CLint [9]: 8 µL/min/mg
solubility [16]: 20 µg/mL (≈ 60.2 µM)
Efficacy [4]: 37%
EC50 [5]: 1580 nM
Efficacy [2]: 108%
Efficacy [6]: 36%

Compound: CCCCCCCc1ccc(-c2ccc(C(=O)O)c(F)c2)cc1
EC50 [1]: 126 nM
Efficacy [2]: 50%

More lines, main results first:

EC50 [1]: 31.6 nM
Activity [3]: inactive
Efficacy [2]: 72%
Compound: CCCCCCOc1ccc(-c2ccc(C(=O)O)cc2)cc1

Efficacy [4]: 31%
pEC50 [5]: > 5
Efficacy [2]: 75%
Efficacy [6]: 28%
Compound: CC(C)CCCCOc1ccc(-c2ccc(C(=O)O)cc2)cc1

microsomal CLint [9]: 5 µL/min/mg
logD [10]: 4.5
EC50 [11]: 2000 nM
logP [13]: 7.9
microsomal CLint [14]: 5 µL/min/mg
solubility [16]: < 1 µg/mL
Efficacy [4]: 31%
Activity [17]: Active
Efficacy [3]: 29%
EC50 [5]: 2510 nM
Compound: CCCCCCCCc1ccc(-c2ccc(C(=O)O)cc2)cc1
fold change (FC) (NIH3T3 [12]): 100
Activity (MCF7 [15]): Active
Activity (NTERA2): Active
Activity (MCF7 [18]): Dose-dependent effect
fold change (FC) (NIH3T3 [19]): 100
fold change (FC) (NIH3T3 [20]): 100

EC50 [1]: 631 nM
Efficacy [2]: 84%
Compound: CCCCCCCCc1ccc(-c2ccc(C(=O)O)c(C)c2)cc1

EC50 [1]: 79.4 nM
EC50 [11]: 1260 nM
Efficacy [4]: 54%
Efficacy [3]: 45%
Efficacy [2]: 99%
Compound: CCCCOCCOc1nc(-c2ccc(C(=O)O)cc2)sc1C

EC50 [1]: 63.1 nM
pEC50 [7]: > 5
Activity [3]: inactive
pEC50 [5]: > 5
Efficacy [2]: 78%
Activity [8]: inactive
Compound: CCCCOCCOc1ccc(-c2ccc(C(=O)O)cc2)cc1

EC50 [1]: 39.8 nM
EC50 [7]: 158 nM
EC50 [11]: 398 nM
Efficacy [3]: 54%
EC50 [5]: 2000 nM
Efficacy [2]: 114%
Efficacy [8]: 84%
Compound: CCCCCCCCc1ccc(-c2ccc(C(=O)O)c(F)c2)cc1

EC50 [1]: 100 nM
Efficacy [2]: 85%
Compound: CCCCCCCCc1ccc(-c2ccc(C(=O)O)cc2F)cc1

pEC50 [1]: > 5
Activity [2]: inactive
Compound: CCCCCCCc1ccc(-c2ccc(C(=O)O)s2)cc1

EC50 [1]: 100 nM
EC50 [11]: 1000 nM
Efficacy [3]: 49%
Efficacy [2]: 70%
Compound: CCCCCCCCOc1ccc(-c2ccc(C(=O)O)cc2)cc1

EC50 [1]: 100 nM
Efficacy [2]: 37%
Compound: CCCCCCCCc1ccc(-c2ccc(C(=O)O)cc2C)cc1
